Test: Toxicity liver stage against HepG2, at 10uM
Assay type: cell-based
Design: test concentration 10 uM, cell line HepG2-A16-CD81EGFP
Details: human, HepG2-A16-CD81EGFP cells; read-out: INHIBITION
Procedure, shortened: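 Uninfected HepG2-A16-CD81EGFP cells, 3 × 10^3 per well, 1536-well, plated on prespotted compound at 10 μM final, parasite-free screening media added to match infected plates; puromycin 10 μM positive, DMSO 0.5% negative; run in parallel with 48 h PbLuc assay at 37 °C, 5% CO2; viability by CellTiter-Glo luminescence, normalized to controls.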

| Compound | cytotoxicity at 10 µM [%] |
| --- | --- |
| CCOC(=O)N1CC(=O)N(Cc2ccc(OC)cc2)CC(O)C1 (stereo unspecified) | -2.67 |
| COCCN1C(=O)c2ccc(C(=O)NCCc3c[nH]cn3)cc2C1=O | -7.13 |
| Cc1ccc(S(=O)(=O)c2ncccc2CN2CCN(C)CC2)cc1 | -51.3 |
| Cc1ccc(S(=O)(=O)c2ncccc2CN2CCN(CCO)CC2)cc1 | -49.1 |
| Cc1cc(=O)[nH]c(-n2nc(C3CC3)cc2N)n1 | -4.84 |
| O=C(NCc1ccc(F)cc1)NCC(O)(c1ccco1)C1CC1 (stereo unspecified) | -115 |
| Cc1cc(=O)n(CCNS(=O)(=O)c2cccc(C(F)(F)F)c2)cn1 | -6.98 |
| CS(=O)(=O)N1CCCC1CS(=O)(=O)c1ccccc1 (stereo unspecified) | 1.01 |
| Cc1nc(CN2CCc3nc(N4CCCC4)nc(NC(C)C)c3C2)cs1 | 2.72 |
| CC(C)N1CCc2ncn(C)c2C1C(=O)NCCN1CCCC1 (stereo unspecified) | -0.511 |
| Cc1cnc(N2CCc3c(CN(C)Cc4ccco4)cncc3C2)nc1 | 4.15 |
| c1cc(CN2CC[C@H]3C[C@H](c4nc(C5CC5)cs4)O[C@@H]3C2)ccn1 | 8.81 |
| CCCN1Cc2cc(Br)ccc2OCC1=O | 3.72 |
| CC(C)CNC(=O)c1c(-n2cnnn2)sc2c1CCCC2 | 10.8 |
| Nc1ncccc1C(=O)NCc1cccc(Br)c1 | 42.6 |
| COCCNC(=O)c1sc(Nc2ccc(Cl)cn2)nc1C | 32.4 |
| COc1cccc(N2CCN(CC(O)c3cc(C)ccc3C)CC2)c1 (stereo unspecified) | 4.91 |
| Cc1cc(NC(=O)C(C)Cn2cc(Br)cn2)no1 (stereo unspecified) | -2.04 |
| C=C/C=c1\c(=C/C)oc2c(NCc3ccccc3)nc(C)nc12 | 24.8 |
| O=C(CCn1ncc2c(Cl)cccc21)NCC1CC1 | 10.6 |
| Cc1cccc(OCc2ccc(C(=O)N3N=CCC3(O)C(F)(F)F)o2)c1 (stereo unspecified) | 25.2 |
| CCn1cc(-c2cc(C(F)(F)F)nc(NC3CCCC3)n2)c(C)n1 | 2.33 |
| Clc1cccc(-n2cnnn2)c1N1CCCCC1 | 17.4 |

| Compound | cytotoxicity at 10 µM [%] |
| --- | --- |
| c1ccc(CCN2CCCC2c2cccc(Nc3nccs3)n2)cc1 (stereo unspecified) | 8.91 |
| CCOc1ccc([C@@H]2N[C@H](c3nccs3)Cc3ccsc32)cc1OC | 38 |
| CCCS(=O)(=O)N1CCC(n2nc(-c3cc(C)oc3C)ccc2=O)CC1 | 14.6 |
| CNc1nc(C2CCN(C(=O)CC3CCCC3)C2)nc2c1CN(C)CC2 (stereo unspecified) | -40.4 |
| CNc1nc(C2CCCN2C(C)=O)nc2c1CN(C1CCCC1)CC2 (stereo unspecified) | -9.44 |
| Cc1cc(CNC(=O)c2cc(NC(=O)C(C)C)ccc2Cl)no1 | 13.6 |
| O=C(NC(c1ccc(Cl)cc1)C(F)(F)F)c1nc(=O)[nH][nH]1 (stereo unspecified) | 11.5 |
| Cc1cccc(C)c1OCCCN1CCN(CC2CCCO2)CC1 (stereo unspecified) | 9.09 |
| CCC(O)CN1CCN(C(=O)CCSC)CC1 (stereo unspecified) | -3.5 |
| COc1ccccc1CCN(C)C(C)c1nc(-c2cccnc2)no1 (stereo unspecified) | -2.04 |
| Cc1ccccc1Cc1nc(CSc2nnc(N)n2C2CC2)no1 | 18 |
| O=C(NCc1cccnc1OCC(F)(F)F)N1CCOCC1 | -43.4 |
| Cc1cc(NC(=O)NCc2ccc(S(=O)(=O)N3CCCC3)s2)no1 | -2.24 |
| CN(C)c1nc(N)nc(CN2CCC(c3ccccc3)CC2)n1 | 7.36 |
| CCc1nnc(C2Cc3ccccc3CN2Cc2cc(C)on2)o1 (stereo unspecified) | -7.77 |
| Cc1c(NCc2cccc(C#N)c2)cccc1S(=O)(=O)NC1CC1 | 42.5 |
| OCCOc1ccc(NCc2cccc3[nH]ccc23)cn1 | 0.205 |
| CC(=O)N(Cc1ncc(C)o1)C1CCN(Cc2ccc(F)c(F)c2)C1 (stereo unspecified) | 13.4 |
| COc1ccc(NC(=O)CCC(C)C)c(N2CCN(C(C)=O)CC2)n1 | 8.43 |
| Cc1ncccc1C(=O)NCc1ccccc1CN(C)Cc1ccco1 | 8.35 |
| CCOc1cc(CN(C)Cc2ccccc2)ccc1OC(F)F | -14.7 |
| Cc1ccc(CC(=O)N2CCOCC2c2c(C)n[nH]c2C)cc1 (stereo unspecified) | 5.12 |
| Cn1c(CCNc2nccnc2C#N)nc2ccc(F)cc21 | -6.92 |

| Compound | cytotoxicity at 10 µM [%] |
| --- | --- |
| Cn1c2ncccc2c(=O)n1CC(=O)NCCC1=CCCCC1 | 19 |
| CCC(C)(COc1ncccc1Cl)NCC(=O)NC1CCCCC1 (stereo unspecified) | 0.651 |
| CC(NCC(N)=O)c1c(F)cccc1Cl (stereo unspecified) | -0.725 |
| O=C(NCCCc1nc(=O)[nH][nH]1)c1ccc(Cl)cn1 | -47.6 |
| Cc1n[nH]c(C)c1CNC(=O)N(Cc1ccccc1)CC(C)(C)O | 1.72 |
| CN1CCN(c2ccc(CO)cc2F)CC1 | -42 |
| COc1ccc(CNc2c(C)nn(C(C)C)c2C)cc1 | -37.1 |
| CC(C)(C)c1ccc(C2(C(=O)NCCS(N)(=O)=O)CC2)cc1 | 0.515 |
| CCO[C@H]1CC[C@H]2[C@H]1OCCN2C(=O)c1nn(C)c2ccccc12 | 7.28 |
| Cc1cc(C(=O)N2CCc3nc(N4CCCC4)nc(C)c3CC2)c(C)o1 | -108 |
| Cc1nc2c(c(NC3CC3)n1)CCN(C(=O)C1(C#N)CC1)CC2 | -104 |
| CN1CCCN(c2nccc(-c3c[nH]nc3C3CCCCC3)n2)CC1 | 0.746 |
| CCNC(=O)[C@@H]1C[C@H](NC(=O)c2ccc(C)s2)CN1Cc1ccc(C)o1 | -5.39 |
| Cc1ccc(-c2ccnc(N3CCC4(CC3)CNC(=O)C4)n2)c(C)n1 | -5.3 |
| COCCN(Cc1ccc(C)cc1)CC1CCOC1 (stereo unspecified) | -9.06 |
| COc1ncc(-c2nccn2C(C)CCn2cccn2)cn1 (stereo unspecified) | 0.728 |
| CCC(C)Oc1ccc(CNCCc2c[nH]cn2)cc1Cl (stereo unspecified) | 1.09 |
| CCc1cnc(N)nc1NCCC(=O)NC1CCCCC1 | -42.1 |
| O=C(N1CCOCC1)N1CCc2[nH]nc(COc3cccc(Cl)c3)c2C1 | -42.2 |
| Cc1nc2ccc(CN3CC4(CCOC4)CCC3=O)cc2[nH]1 (stereo unspecified) | 11.7 |
| CC(C)(C)c1nc(CN2CCc3onc(-c4cccc(F)c4)c3C2)no1 | 6.2 |
| COc1ccc(OC2CCN(C(=O)C3CCCN(C)C3)CC2)cc1 (stereo unspecified) | -59.6 |
| Cc1ccc2nc(CN3CCC(O)(CN4CCCC4)CC3)cc(O)c2c1 | -51.9 |

| Compound | cytotoxicity at 10 µM [%] |
| --- | --- |
| Cc1ncnc(NCC(C)N(C)c2ccccc2)c1C (stereo unspecified) | 60.3 |
| CC1=CC(C)(C)N(CN2C(=O)c3ccccc3C2=O)c2ccc(C)cc21 | -3.49 |
| CS(=O)(=O)c1ccc(CN2CCCC3(C2)C(=O)Nc2ccccc23)cc1 (stereo unspecified) | -1.3 |
| Cc1sc2nc(CCN)nc(N3CCN(S(C)(=O)=O)CC3)c2c1C | -32 |
| Cc1nc(-c2cc(Cl)cc3c2OC(CN)C3)c[nH]1 (stereo unspecified) | -1.11 |
| CC(c1cccnc1)N(C)Cc1cc(O)c2cc(F)ccc2n1 (stereo unspecified) | 10.8 |
| CC(C)C1CN(c2cccc(C#N)n2)CCCN1Cc1ccc(F)cc1 (stereo unspecified) | 10 |
| CN(Cc1cc(C2CC2)[nH]n1)C(=O)C(c1cccnc1)N1CCCC1 (stereo unspecified) | -48.1 |
| O=C(NCC1CCCO1)c1coc(Cn2cnc3ccccc32)n1 (stereo unspecified) | -3.67 |
| CN(Cc1n[nH]c2c1CCC2)C(=O)c1cccc(CCC(C)(C)O)c1 | 3.01 |
| O=C1CC2(CCN(CC3CC3)CC2)CN1Cc1cc(F)cc(F)c1 | 2.34 |
| Cc1ccccc1-n1cc(C2=CCN(CCn3cc[nH]c3=O)CC2)cn1 | 16.5 |
| O=C1CC(c2ccc(CO)o2)c2cnn(Cc3ccco3)c2N1 (stereo unspecified) | 2.77 |
| CC(Cc1cncs1)Nc1ncnc2cccc(F)c12 (stereo unspecified) | 17.5 |
| Cc1nc[nH]c1CN1CCOC(c2ccc(Cl)c(Cl)c2)C1 (stereo unspecified) | 0.833 |
| Cc1ccc(-c2c(C(=O)NC3CCN(C)CC3)csc2C)cc1 | -130 |
| CCc1ccc(C(=O)N2CCN(Cc3ccc(F)cc3)CC2)s1 | 13.4 |
| O=C(Cc1ccccc1F)NCCN1CCOCC1 | -46.1 |
| Cc1ccccc1N1CCN(c2cc(N(C)C)ncn2)C(C)C1 (stereo unspecified) | 19.7 |
| O=C1CC(c2ccccc2F)c2c(n(C3CCCC3)[nH]c2=O)N1 (stereo unspecified) | -5.07 |
| O=C1CC(c2ccccc2)c2cnn(C3CCCC3)c2N1 (stereo unspecified) | 1.5 |
| O=C(O)CCc1cc2n(n1)CCCN(C(=O)c1cc3ccccc3s1)C2 | 0.45 |
| COc1ccc2cc(C3CN(C(=O)C4CCOCC4)CCO3)ccc2c1 (stereo unspecified) | -8.68 |

| Compound | cytotoxicity at 10 µM [%] |
| --- | --- |
| CC(O)CN1CCN(C(=O)c2cc3ccccc3n2C)CC1 (stereo unspecified) | 2.99 |
| O=C1NCCN1C1CCN(CCOc2cccc3ccccc23)CC1 | -5.72 |
| Cc1nn(CC(C)C)c(N(C)C)c1CNCc1cc2ccccc2[nH]1 | -2.77 |
| COc1cccc(-n2nnc(C(=O)N3CCN(C)CC3C)c2C)c1 (stereo unspecified) | -4.05 |
| CCNCc1ccc(OCc2ccc3c(c2)OCCO3)cc1 | 2.44 |
| Cc1ccc(CN2Cc3ccccc3OC3(CCC(CO)CC3)C2)s1 (stereo unspecified) | -3.11 |
| Cc1cc(C(=O)N2CCn3cc(CN4CCOCC4)nc3C2)no1 | -75.7 |
| Cc1ccc(S(=O)(=O)N2CCc3nc(C4CCNCC4)ncc3C2)cc1 | -3.24 |
| O=C(NCc1ccco1)[C@@H]1CCO[C@@H]2CCN(CC3CC3)C[C@@H]21 | -78.7 |
| Cn1cc(N2CCC3(CCCN(Cc4ccc(F)cc4)C3)C2=O)cn1 (stereo unspecified) | -73.4 |
| CO[C@@H]1CC[C@H]2[C@H]1OCCN2C(=O)c1ccc(C)nc1 | -143 |
| FC1(F)CCN(Cc2cccnc2)CC12CCN(c1ccccn1)C2 (stereo unspecified) | 23 |
| O=C(c1cc[nH]n1)N1CCc2onc(COc3cccnc3)c2C1 | -70.3 |
| O=C(CCC1CCCC1)NCCn1nc(C2CCNC2)c2nccnc21 (stereo unspecified) | 6.28 |
| c1cc(COC[C@@H]2CCC[C@@]23CNCCO3)ccn1 | 1.26 |
| Cc1ccc(CN2CCC3(CC2)CN(c2ccccc2)C(=O)CO3)o1 | -116 |
| c1ccc(N2CCCC3(COCCN(c4nccs4)C3)C2)nc1 (stereo unspecified) | -8.89 |
| CC(C)CN1CCC2(COCc3cnc(-c4ccccc4)nc32)C1 (stereo unspecified) | -103 |
| CCN(CC)c1ccc(C2c3c(n[nH]c3C)N=C3COC(=O)C32)cc1 (stereo unspecified) | 4.33 |
